Data: ChEMBL document CHEMBL1128440 (J Med Chem, 1995)

Tests used:
Rattus norvegicus [1] = organism: Rattus norvegicus; assay: Tissue biodistribution into estrogen-primed immature female rat blood at 1 hr time interval; type: ADME, organism-based; settings: in vivo
Procedure, shortened: (§1)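 Immature female Sprague-Dawley rats (25 days old, ≈50 g, five per time point) primed with estradiol, 5 μg sc daily for 2 days in 50% ethanol/sunflower seed oil, used 24 h after the last injection. The 18F-labeled ligand was given iv by tail vein in 10% ethanol/saline. Decapitated at 1 or 3 h; blood and organs weighed and gamma-counted. Reported as %ID/g ± SD, n = 5.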

Rattus norvegicus [2] = organism: Rattus norvegicus; assay: Tissue biodistribution into estrogen-primed immature female rat liver at 3 hr time interval; type: ADME, organism-based; settings: in vivo; procedure, shortened: as §1
Rattus norvegicus [3] = organism: Rattus norvegicus; assay: Tissue biodistribution into estrogen-primed immature female rat uterus/muscle at 3 hr time interval; type: ADME, organism-based; settings: in vivo
Rattus norvegicus [4] = organism: Rattus norvegicus; assay: Tissue biodistribution into estrogen-primed immature female rat lung at 3 hr time interval; type: ADME, organism-based; settings: in vivo; procedure, shortened: as §1
Rattus norvegicus [5] = organism: Rattus norvegicus; assay: Tissue biodistribution into estrogen-primed immature female rat uterus at 1 hr low time interval; type: ADME, organism-based; settings: in vivo; procedure, shortened: as §1
Rattus norvegicus [6] = organism: Rattus norvegicus; assay: Tissue biodistribution into estrogen-primed immature female rat liver at 1 hr time interval; type: ADME, organism-based; settings: in vivo; procedure, shortened: as §1
Rattus norvegicus [7] = organism: Rattus norvegicus; assay: Tissue biodistribution into estrogen-primed immature female rat bone at 1 hr low time interval; type: ADME, organism-based, Bone element; settings: in vivo; procedure, shortened: as §1
Rattus norvegicus [8] = organism: Rattus norvegicus; assay: Tissue biodistribution into estrogen-primed immature female rat brain at 1 hr low time interval; type: ADME, organism-based; settings: in vivo; procedure, shortened: as §1
Rattus norvegicus [9] = organism: Rattus norvegicus; assay: Tissue biodistribution into estrogen-primed immature female rat lung at 1 hr blocked time interval; type: ADME, organism-based; settings: in vivo; procedure, shortened: as §1
Rattus norvegicus [10] = organism: Rattus norvegicus; assay: Tissue biodistribution into estrogen-primed immature female rat bone at 1 hr blocked time interval; type: ADME, organism-based, Bone element; settings: in vivo; procedure, shortened: as §1
Rattus norvegicus [11] = organism: Rattus norvegicus; assay: Tissue biodistribution into estrogen-primed immature female rat bone at 3 hr time interval; type: ADME, organism-based, Bone element; settings: in vivo; procedure, shortened: as §1
Rattus norvegicus [12] = organism: Rattus norvegicus; assay: Tissue biodistribution into estrogen-primed immature female rat kidney at 1 hr low time interval; type: ADME, organism-based; settings: in vivo; procedure, shortened: as §1
Rattus norvegicus [13] = organism: Rattus norvegicus; assay: Tissue biodistribution into estrogen-primed immature female rat brain at 1 hr time interval; type: ADME, organism-based; settings: in vivo; procedure, shortened: as §1
Rattus norvegicus [14] = organism: Rattus norvegicus; assay: Tissue biodistribution into estrogen-primed immature female rat uterus/blood at 1 hr low time interval; type: ADME, organism-based; settings: in vivo; procedure, shortened: as §1
Rattus norvegicus [15] = organism: Rattus norvegicus; assay: Tissue biodistribution into estrogen-primed immature female rat lung at 1 hr low time interval; type: ADME, organism-based; settings: in vivo; procedure, shortened: as §1
Rattus norvegicus [16] = organism: Rattus norvegicus; assay: Tissue biodistribution into estrogen-primed immature female rat uterus at 3 hr time interval; type: ADME, organism-based; settings: in vivo; procedure, shortened: as §1
Rattus norvegicus [17] = organism: Rattus norvegicus; assay: Tissue biodistribution into estrogen-primed immature female rat muscle at 1 hr low time interval; type: ADME, organism-based; settings: in vivo; procedure, shortened: as §1
Rattus norvegicus [18] = organism: Rattus norvegicus; assay: Tissue biodistribution into estrogen-primed immature female rat brain at 3 hr time interval; type: ADME, organism-based; settings: in vivo; procedure, shortened: as §1
Rattus norvegicus [19] = organism: Rattus norvegicus; assay: Tissue biodistribution into estrogen-primed immature female rat uterus/blood at 1 hr blocked time interval; type: ADME, organism-based; settings: in vivo; procedure, shortened: as §1
Rattus norvegicus [20] = organism: Rattus norvegicus; assay: Tissue biodistribution into estrogen-primed immature female rat bone at 1 hr time interval; type: ADME, organism-based, Bone element; settings: in vivo; procedure, shortened: as §1
[21] = target: T1, Progesterone receptor (Homo sapiens) (UniProt P06401); assay: Binding selectivity index as the ratio of RBA value to that of NSB value.
T1 sequence (whole entry): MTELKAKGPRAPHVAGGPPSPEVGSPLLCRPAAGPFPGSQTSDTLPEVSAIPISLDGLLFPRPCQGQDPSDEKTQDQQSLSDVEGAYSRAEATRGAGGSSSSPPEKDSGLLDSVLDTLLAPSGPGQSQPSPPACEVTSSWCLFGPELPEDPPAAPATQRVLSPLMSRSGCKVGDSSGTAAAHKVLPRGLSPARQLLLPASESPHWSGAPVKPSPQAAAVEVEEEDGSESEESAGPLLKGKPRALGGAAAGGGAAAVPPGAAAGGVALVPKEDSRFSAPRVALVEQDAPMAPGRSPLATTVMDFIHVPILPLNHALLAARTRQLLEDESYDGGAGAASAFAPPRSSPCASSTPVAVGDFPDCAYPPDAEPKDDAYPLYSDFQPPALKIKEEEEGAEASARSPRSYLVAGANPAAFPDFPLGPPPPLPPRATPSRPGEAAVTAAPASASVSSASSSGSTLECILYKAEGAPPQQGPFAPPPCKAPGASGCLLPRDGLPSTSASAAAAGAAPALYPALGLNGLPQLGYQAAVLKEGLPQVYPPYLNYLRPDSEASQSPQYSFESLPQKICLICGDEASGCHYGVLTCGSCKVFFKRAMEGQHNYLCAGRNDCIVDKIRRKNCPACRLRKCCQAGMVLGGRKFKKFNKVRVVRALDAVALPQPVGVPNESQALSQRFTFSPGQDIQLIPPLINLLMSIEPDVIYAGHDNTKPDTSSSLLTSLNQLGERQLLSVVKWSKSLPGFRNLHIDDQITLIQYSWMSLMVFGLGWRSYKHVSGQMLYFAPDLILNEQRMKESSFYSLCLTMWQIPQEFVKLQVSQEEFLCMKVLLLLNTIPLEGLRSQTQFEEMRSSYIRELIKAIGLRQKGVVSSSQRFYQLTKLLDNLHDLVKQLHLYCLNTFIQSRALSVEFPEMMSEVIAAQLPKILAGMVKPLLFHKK
Procedure, shortened: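 BSI calculated as the ratio of RBA to NSB.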

[22] = Partition coefficient (logP); type: physicochemical; settings: octanol/water; read-out: logP
Procedure, shortened: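 log P(o/w) (octanol/water) estimated by a reversed-phase HPLC method.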

Rattus norvegicus [23] = organism: Rattus norvegicus; assay: Tissue biodistribution into estrogen-primed immature female rat blood at 1 hr blocked time interval; type: ADME, organism-based; settings: in vivo; procedure, shortened: as §1
Rattus norvegicus [24] = organism: Rattus norvegicus; assay: Tissue biodistribution into estrogen-primed immature female rat brain at 1 hr blocked time interval; type: ADME, organism-based; settings: in vivo; procedure, shortened: as §1
Rattus norvegicus [25] = organism: Rattus norvegicus; assay: Tissue biodistribution into estrogen-primed immature female rat uterus/blood at 3 hr time interval; type: ADME, organism-based; settings: in vivo; procedure, shortened: as §1
Rattus norvegicus [26] = organism: Rattus norvegicus; assay: Tissue biodistribution into estrogen-primed immature female rat uterus/muscle at 1 hr time interval; type: ADME, organism-based; settings: in vivo

## CC1(c2ccco2)O[C@@H]2CC3C4CCC5=CC(=O)CC[C@@H]5C4CC[C@]3(C)[C@]2(C(=O)CF)O1 (stereo partly specified)
Rattus norvegicus [1]
  Injected dose/g: 0.32%
Rattus norvegicus [2]
  Injected dose/g: 1.61%
Rattus norvegicus [3]
  ratio: 53.1
Rattus norvegicus [4]
  Injected dose/g: 0.27%
Rattus norvegicus [5]
  Injected dose/g: 3.46%
Rattus norvegicus [6]
  Injected dose/g: 1.26%
Rattus norvegicus [7]
  Injected dose/g: 0.84%
Rattus norvegicus [8]
  Injected dose/g: 0.34%
Rattus norvegicus [9]
  Injected dose/g: 1.16%
Rattus norvegicus [10]
  Injected dose/g: 1.29%
Rattus norvegicus [11]
  Injected dose/g: 1.51%
Rattus norvegicus [12]
  Injected dose/g: 0.97%
Rattus norvegicus [13]
  Injected dose/g: 0.58%
Rattus norvegicus [14]
  Injected dose/g: 10%
Rattus norvegicus [15]
  Injected dose/g: 1.23%
Rattus norvegicus [16]
  Injected dose/g: 8.65%
Rattus norvegicus [17]
  Injected dose/g: 0.25%
Rattus norvegicus [18]
  Injected dose/g: 0.19%
Rattus norvegicus [19]
  uterus/blood ratio: 2.47
Rattus norvegicus [20]
  Injected dose/g: 1.15%
[21]
  BSI: 159
[22]
  logP: 4.13
Rattus norvegicus [23]
  Injected dose/g: 0.6%
Rattus norvegicus [24]
  Injected dose/g: 0.49%
Rattus norvegicus [25]
  uterus/blood ratio: 71.1
Rattus norvegicus [26]
  Uterus to muscle uptake ratio: 12.07%
